H69AR growth 86K – proliferation blockers of H69AR lung cancer cells, primary screen, cell-based, human, 86K library; hit rate 6% among 85,000; viability, % at 10 µM; H69AR lung tumor viability, ATP luminescence, 72 h; hits give low values;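 active = viability at or below 40%; inactive = viability above 40%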;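 note: multidrug resistant small cell line overexpressing MRP-1 efflux transporter; 100% = mean luminescence of untreated control wells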
PTEN del growth – growth suppression of PTEN-null HCT116, primary screen, cell-based, CellTiter-Glo. AID 827, 2007. HCT116 PTEN-null viability, 60 h; hits give low values. hit rate 1.2% among 140,000. viability, % at 10 µM;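 active = viability at or below a set limit, 4 SD under the median of all tested compounds, cut at about 3.7% in these data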;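 note: PTEN knockout HCT116 line with beta catenin targeted HCT116 as companion control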
PTK2B oligo ant – antagonists of Pyk2 self-association, primary screen, Q293 cells, FERM NanoBiT luminescence, HTS | hit rate 0.83% among 99,000 | hits give low values | z-score (the deposit names both 25 µM and 10 µM) | Protein-tyrosine kinase 2-beta (Homo sapiens), Q14289;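 active = Z-score of -3 or lower, scaled per plate to the spread of control and sample wells; inactive = z-score above -3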;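 note: negative z-score means lost luminescence so less FERM oligomerization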
Lung fibro prol – antiproliferative effect on LL 47 fibroblasts – human, LL 47 cells, CellTiter-Glo luminescence, primary screen | viability, % at 10 µM | hit rate 1.1% among 85,000 | LL 47 human lung fibroblast viability, ATP luminescence; hits give low values | AID 719, 2007;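 active = viability at or below 50% in the single dose screen; inactive = viability above 50%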;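 note: compound exposure lasted 72 h before the ATP readout; 100% = median luminescence of untreated cell-only wells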
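Material: human lung fibroblast line LL 47, low passage; Evaluation: viability percentage against median untreated-cell control; Buffer or medium: 15% FBS in IMEM; Incubation: 72 h compound exposure at 37 °C after overnight plating; Dosing: 0.1% DMSO in all compound wells; Measured by: CellTiter-Glo luminescence.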
HCT116 bCat-KO – primary screen for growth suppressors in beta-catenin knockout HCT116 cells (colon tumor, human); HCT116 beta-catenin knockout viability, CellTiter-Glo, 60 h; hits give low values; viability, % at 10 µM; hit rate 1.5% among 140,000; AID 818, 2007;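 active = viability at or under a set limit, the compound median less 4 SD, cut at about 6% in these data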;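 note: 0% = Hyamine 1622 control at 20 µM and 100% = untreated cell control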
HUVEC prolif 384 – inhibitors of HUVEC proliferation, primary screen, cell-based, 384-well | CellTiter-Glo luminescence, 72 h; hits give low values | AID 648, 2007 | hit rate 1.1% among 86,000 | viability, % at 10 µM (by protocol);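 active = viability at or below 30%; inactive = viability above 30%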;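 note: 100% = median luminescence of DMSO-only cell control wells on each plate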
* hit, by the source's call; . = not tested or not shown. Many of the other results were omitted from the sample, so hits are more common in it than they were.

SMILES	H69AR growth 86K	PTEN del growth	PTK2B oligo ant	Lung fibro prol	HCT116 bCat-KO	HUVEC prolif 384
CCOC(=O)/C=C/C(=O)Nc1ccccc1-c1ccccc1NC(=O)/C=C/C(=O)OCC	.	2.0*	.	.	3.9*	.
CCC(c1nnnn1CCc1ccccc1)N(Cc1ccco1)Cc1cc2cccc(C)c2[nH]c1=O (configuration not stated)	45	50	-0.04	89	60	97
O=C(CSc1nnc(-c2ccco2)n1-c1ccccc1)N1CCc2ccccc21	78	.	.	102	.	88
CCc1nc(SCC(=O)Nc2nnc(CC)s2)c2c(C)c(C)sc2n1	.	109	-2.1	.	102	.
N#C/C(=C(/O)COC(=O)CCc1ccc(S(=O)(=O)N2CCOCC2)cc1)c1nc2ccccc2[nH]1	41	4	-0.34	90	5.7*	76
Cc1nc2nc(C)c(CCC(=O)NC(C)c3ccc4c(c3)OCCO4)c(C)n2n1 (configuration not stated)	97	103	1.1	103	96	103
COc1ccc(C(=O)c2ccc(Cl)cc2)c2ccccc12	17*	73	-0.92	94	72	65
COc1ccc(-n2ncc3c(SCC(=O)N4CCN(c5ccccc5OC)CC4)ncnc32)cc1	23*	43	0.63	96	60	58
Cc1cc(N2CCN(C(=O)c3ccco3)CC2)n2ncnc2n1	.	102	1.3	.	98	.
COc1cccc(C2=NOC(C(=O)NCc3ccccc3)C2)c1 (configuration not stated)	26*	83	0.73	97	92	63
Cc1nn(-c2ccccc2)c(NC(=O)c2cccs2)c(-c2ccccc2)c1=O	.	100	.	.	92	.
CCCc1nc(SCC(=O)Nc2nnc(CC)s2)c2c(C)c(C)sc2n1	.	76	-3.7*	.	84	.
O=C(CN1CC(c2ccccc2)CC1=O)N/N=C/c1cc(Br)ccc1O (configuration not stated)	.	8	.	.	8	.
OCCN1CCN(CCCN2c3ccccc3Sc3ccc(C(F)(F)F)cc32)CC1	0.8*	1.5*	.	47*	1.7*	2.9*
O=C(NNC(=O)C1CCN(S(=O)(=O)c2ccc(Cl)cc2)CC1)c1ccccc1	.	92	0.1	.	106	.
O=C(Cc1ccc(F)cc1)Oc1ccc(C(=S)N2CCCC2)cc1	.	101	.	.	95	.
CC/C(=N\NC(=O)CSc1ncccn1)c1ccc2c(c1)OCCO2	.	102	.	.	96	.
COC(=O)c1[nH]c2ccc(C)cc2c1NC(=O)NC1CCCCC1	49	36	-0.29	96	5.2*	90
O=C1CCCC(O)=C1C(C#Cc1ccccc1)C1=C(O)CCCC1=O	7.3*	107	0.31	81	100	76
N#Cc1ccc(-c2ccc(F)cc2)nc1Sc1ccc(F)cc1	.	11	0.92	.	37	.
Cc1ccccc1-n1nnnc1Sc1nnnn1-c1ccccc1	2.7*	1.3*	-1	21*	2.0*	28*
Cc1n[nH]c(C)c1S(=O)(=O)N(CC(=O)N1CCc2ccccc21)c1ccc(C(C)C)cc1	31*	74	.	63	80	44
Cc1cc(NC(=O)c2ccc(S(=O)(=O)N3CCOCC3)cc2)nc2c1c(=O)oc1ccccc12	.	81	.	.	96	.
Cc1[nH]n2c(=O)cc(C(C)(C)C)nc2c1-c1ccccc1	36*	17	0.93	69	13	50
O=C(/C=C/c1cccnc1)c1ccc(NC(=O)c2cccc(Br)c2)cc1	.	3.6*	-0.61	.	5.7*	.
SMILES	H69AR growth 86K	PTEN del growth	PTK2B oligo ant	Lung fibro prol	HCT116 bCat-KO	HUVEC prolif 384
CCOC(=O)CSC1=C(C#N)C(c2ccc3c(c2)OCO3)CC(=O)N1 (configuration not stated)	23*	49	0.67	79	51	69
CN(C)c1ccc(/C=C2\SC(=S)N(Nc3ncc(C(F)(F)F)cc3Cl)C2=O)cc1	88	80	-3.4*	102	82	94
COc1cc(OC)cc(C(=O)Nc2ccc(-c3nc4ccccc4o3)cc2)c1	30*	69	-1	108	77	35
CCOc1ccc(CN2CCN(c3cc(C)nc4c5c(C)cc(C)nc5nn34)CC2)cc1	32*	95	.	94	92	87
O=[N+]([O-])c1ccc(NCCCNS(=O)(=O)c2ccc(Cl)cc2)c(Cl)c1	.	48	.	.	62	.
CC(=O)NC(Cc1c[nH]c2ccccc12)C(=O)OCC(=O)Nc1ccc2c(c1)OCO2 (configuration not stated)	13*	86	-0.55	93	83	83
CCCCN=C1NN=C(c2cc3ccccc3o2)CS1	.	93	.	.	94	.
O=C(c1ccco1)N1CCN(C(c2ccc(F)cc2)c2nnnn2CC2CCCO2)CC1 (configuration not stated)	84	98	-0.5	101	90	95
CCCCNC(=O)c1cc2c(-c3ccc(Cl)cc3)nn(C)c2s1	36*	91	.	62	91	75
COc1ccc(-c2nc(Cn3c(SCc4ccccc4F)nc4ccncc43)c(C)o2)cc1	14*	31	.	40*	54	30
Cc1nc2c(c(=O)n1Cc1ccccc1Cl)c1nc3ccccc3nc1n2Cc1ccco1	74	.	.	99	.	89
O=C(Nc1nc(-c2ccccn2)cs1)C1CC1	80	62	.	89	55	84
Cc1onc(-c2ccccc2)c1C(=O)N/N=C/c1cccc(O)c1	.	84	.	.	94	.
Cc1ccc(-n2nc(C)c(C3C(C#N)=C(N)OC4=C3C(=O)CC(C)(C)C4)c2Cl)cc1 (configuration not stated)	24*	.	.	80	.	63
Cc1nn2c(N3CCN(C4CCCC4)CC3)cc(C(C)(C)C)nc2c1-c1ccccc1	74	112	1.1	99	98	88
CCCCCCCCCn1c2c(c(=N)c3c1CCC3)CCC2	8.6*	1.6*	-0.85	28*	1.9*	3.9*
Cc1cc(C(=O)COC(=O)c2n[nH]c3ccccc23)c(C)n1C	89	76	0.39	90	76	89
c1ccc(CN2CCN(C3=Nc4cccc5cccc3c45)CC2)cc1	35*	13	0.4	89	14	37
CC(=O)Nc1cccc(C(=O)/C=C/c2ccc(N(C)C)cc2)c1	.	58	.	.	56	.
Cc1ccc(NC2=C(NCCO)C(=O)c3ccccc3C2=O)cc1	.	62	.	.	61	.
COc1ccc2[nH]c3c(N4CCC(O)(c5cccc(C(F)(F)F)c5)CC4)ncnc3c2c1	.	5	-2.9	.	4.5*	.
Cc1nn(CC(O)Cn2c3c(c4ccccc42)CCN(C)C3=O)c(C)c1Br (configuration not stated)	38*	69	0.06	98	79	83

Screening data deposited in PubChem by several laboratories.
